According to ChEMBL document CHEMBL2163259, “ADME-guided design and synthesis of aryloxanyl pyrazolone derivatives to block mutant superoxide dismutase 1 (SOD1) cytotoxicity and protein aggregation: potential application for the treatment of amyotrophic lateral sclerosis” (J Med Chem, 2012):
Activity calls are given as the source filed them.

Assays:
[1] = target: L-type calcium channel, dihydropyridine site (Rattus norvegicus, UniProt P22002+P27732+Q02485); assay: Inhibition of rat calcium channel L-type, dihydropyridine site at 10 uM by radioligand displacement assay
Method in brief: (§1)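 Single concentration of 10 μM, tested in duplicate as part of a contracted panel of 68 in vitro enzyme and receptor assays. The panel covers common adverse CNS, cardiovascular, pulmonary and genotoxic targets.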

[2] = test system: Plasma; assay: Plasma protein binding in rat; assay type: ADME, cell-free
[3] = test system: Mus musculus; assay: Neuroprotective activity in SOD1 G93A mutant B6SJL mouse ALS model assessed as life extension at 10 mg/kg administered qd for 1 week (reference value: 125.7 +/- 4.9 days); assay type: functional
[4] = test system: Cerebral cortex neuron; assay: Cytoprotection in rat Primary cortical neurons incubated for 24 hrs and measured 72 hrs post compound dose by cytotoxicity protection assay; assay type: functional, cell-based
Method in brief: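 Primary cortical neurons from E18 Sprague-Dawley or Fischer 344 rat brain, dissociated with papain (2 mg/mL, 30 min, 37 °C), plated on poly-D-lysine at 20,000 cells/well, cultured 5 days (~90% neurons). Six-point dose response from 100 μM top, roughly one-third dilutions; 24 h pre-incubation, then MG132 100 nM. Viability read 48 h later by Calcein-AM (1 μM, 20 min, RT) fluorescence. Active = viability ≥5 SD above MG132 controls.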

[5] = target: Substance-P receptor (Homo sapiens) (UniProt P25103); assay: Inhibition of human tachykinin NK1 receptor at 10 uM by radioligand displacement assay; method in brief: as §1
Substance-P receptor (Homo sapiens), sequence (P25103 whole entry): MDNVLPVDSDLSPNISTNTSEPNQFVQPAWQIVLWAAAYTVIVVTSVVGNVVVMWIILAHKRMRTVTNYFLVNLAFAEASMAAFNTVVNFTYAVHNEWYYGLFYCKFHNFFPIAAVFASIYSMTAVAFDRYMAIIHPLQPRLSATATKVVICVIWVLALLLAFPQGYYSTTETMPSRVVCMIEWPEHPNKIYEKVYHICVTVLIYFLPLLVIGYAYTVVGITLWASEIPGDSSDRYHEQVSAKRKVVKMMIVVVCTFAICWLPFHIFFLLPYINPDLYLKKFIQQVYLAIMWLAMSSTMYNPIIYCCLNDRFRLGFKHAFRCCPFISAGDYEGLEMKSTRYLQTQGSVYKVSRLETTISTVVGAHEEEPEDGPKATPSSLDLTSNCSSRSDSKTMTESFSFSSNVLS

[6] = target: Histamine H3 receptor (Homo sapiens) (UniProt Q9Y5N1); assay: Inhibition of human histamine H3 receptor at 10 uM by radioligand displacement assay; method in brief: as §1
Histamine H3 receptor (Homo sapiens), sequence (Q9Y5N1 whole entry): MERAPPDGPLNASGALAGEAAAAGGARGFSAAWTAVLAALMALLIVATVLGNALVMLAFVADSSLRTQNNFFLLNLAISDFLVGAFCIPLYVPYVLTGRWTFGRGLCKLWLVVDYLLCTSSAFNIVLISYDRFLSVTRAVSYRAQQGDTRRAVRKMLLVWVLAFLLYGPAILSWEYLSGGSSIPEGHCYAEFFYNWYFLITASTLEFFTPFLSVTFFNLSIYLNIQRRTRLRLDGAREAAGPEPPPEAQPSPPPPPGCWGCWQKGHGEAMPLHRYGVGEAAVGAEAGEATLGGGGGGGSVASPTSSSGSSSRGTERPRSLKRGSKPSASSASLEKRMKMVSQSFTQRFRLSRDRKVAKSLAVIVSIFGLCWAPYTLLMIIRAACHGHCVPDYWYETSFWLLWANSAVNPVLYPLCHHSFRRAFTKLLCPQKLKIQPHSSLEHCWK

[7] = test system: Superoxide dismutase [Cu-Zn] (Homo sapiens), P00441 [G94A]; assay: Inhibition of SOD1 G93A mutant aggregation-induced cytotoxicity in human SH-SY5Y cells by cytotoxicity protection assay; assay type: cell-based
Superoxide dismutase [Cu-Zn] (Homo sapiens), P00441 [G94A], sequence (P00441 whole entry G94A): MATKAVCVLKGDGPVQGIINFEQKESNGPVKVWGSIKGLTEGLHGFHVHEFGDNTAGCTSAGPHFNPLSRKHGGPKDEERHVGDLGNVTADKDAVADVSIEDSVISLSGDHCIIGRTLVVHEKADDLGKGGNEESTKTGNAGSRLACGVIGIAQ

[8] = test system: Caco-2; assay: Apparent permeability from apical to basolateral side in human Caco2 cells; assay type: ADME, cell-based
[9] = Drug uptake in B6SJL mouse brain at 300 mg/kg after 4 hrs; assay type: ADME, organism-based; set-up: dose 300 mg/kg; conditions: read-out: Drug uptake
Method in brief: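 B6SJL mice given a 300 mg/kg intraperitoneal bolus. Blood and brain collected over 0–24 h, flash frozen in liquid nitrogen, stored at −80 °C. Analysed by mass spectrometry (ESI, MRM mode).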

[10] = AUClast in Sprague-Dawley rat at 1 mg/kg, iv; assay type: ADME, organism-based; set-up: dose 1 mg/kg, route intravenous, time 0 - last; conditions: plasma
Method in brief: (§2)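 Sprague-Dawley rats given a single 1 mg/kg bolus, intravenous or oral. Plasma PK parameters (AUC, dose-normalised AUC, half-life, clearance, Vss, Cmax, Tmax, oral bioavailability) derived from plasma levels.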

[11] = target: Cysteinyl leukotriene receptor 1 (Homo sapiens) (UniProt Q9Y271); assay: Inhibition of human cysteinyl CysLT1 receptor at 10 uM by radioligand displacement assay
Cysteinyl leukotriene receptor 1 (Homo sapiens), sequence (Q9Y271 whole entry): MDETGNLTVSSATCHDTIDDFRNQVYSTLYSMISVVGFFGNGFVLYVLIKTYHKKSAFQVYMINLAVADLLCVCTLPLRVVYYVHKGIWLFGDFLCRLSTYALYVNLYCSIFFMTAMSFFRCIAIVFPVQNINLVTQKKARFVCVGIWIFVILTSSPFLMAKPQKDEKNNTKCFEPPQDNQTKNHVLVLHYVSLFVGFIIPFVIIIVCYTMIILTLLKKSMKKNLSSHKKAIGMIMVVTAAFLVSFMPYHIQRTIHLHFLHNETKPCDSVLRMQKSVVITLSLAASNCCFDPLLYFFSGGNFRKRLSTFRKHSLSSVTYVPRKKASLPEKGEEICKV
Method in brief: (§3)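 LeadProfilingScreen panel of 68 in vitro enzyme and receptor assays. Compound tested at 10 μM in duplicate.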

[12] = organism: Homo sapiens; assay: Inhibition of human Sigma delta2 receptor at 10 uM by radioligand displacement assay; method in brief: as §3
[13] = test system: Plasma; assay: Plasma protein binding in human; assay type: ADME, cell-free
[14] = organism: Rattus norvegicus; assay: Inhibition of rat kainate receptor glutamate binding site at 10 uM by radioligand displacement assay; method in brief: as §1
[15] = test system: Mus musculus; assay: Neuroprotective activity in SOD1 G93A mutant B6SJL mouse ALS model assessed as life extension at 20 mg/kg administered qd for 1 week relative to untreated control; assay type: functional
[16] = target: Sodium-dependent dopamine transporter (Homo sapiens) (UniProt Q01959); assay: Inhibition of human dopamine transporter at 10 uM by radioligand displacement assay; method in brief: as §1
Sodium-dependent dopamine transporter (Homo sapiens), sequence (Q01959 whole entry): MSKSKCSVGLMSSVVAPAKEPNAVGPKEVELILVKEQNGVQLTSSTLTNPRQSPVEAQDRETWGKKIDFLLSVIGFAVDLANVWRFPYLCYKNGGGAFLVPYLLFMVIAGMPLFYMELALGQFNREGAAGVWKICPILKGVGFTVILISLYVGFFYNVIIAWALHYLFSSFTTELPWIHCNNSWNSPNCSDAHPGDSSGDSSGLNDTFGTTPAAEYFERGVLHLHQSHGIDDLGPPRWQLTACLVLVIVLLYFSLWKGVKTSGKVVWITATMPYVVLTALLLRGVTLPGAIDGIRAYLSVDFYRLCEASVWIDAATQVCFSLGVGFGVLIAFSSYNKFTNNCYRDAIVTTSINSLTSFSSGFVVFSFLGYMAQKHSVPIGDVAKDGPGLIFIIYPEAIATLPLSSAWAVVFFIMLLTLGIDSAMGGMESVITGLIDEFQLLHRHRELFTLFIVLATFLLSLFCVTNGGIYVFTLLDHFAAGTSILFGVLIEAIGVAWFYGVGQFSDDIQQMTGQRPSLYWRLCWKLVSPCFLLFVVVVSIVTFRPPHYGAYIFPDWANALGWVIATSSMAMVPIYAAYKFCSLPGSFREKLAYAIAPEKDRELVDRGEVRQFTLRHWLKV

[17] = organism: Homo sapiens; assay: Inhibition of human nicotinic acetylcholine receptor at 10 uM by radioligand displacement assay; method in brief: as §1
[18] = target: T1, Glutamate NMDA receptor (Rattus norvegicus) (UniProt P35439+Q00959+Q00960+Q00961+Q62645+Q8VHN2+Q9R1M7); assay: Inhibition of rat NMDA receptor glutamate binding site at 10 uM by radioligand displacement assay; assay type: protein-complex assay; method in brief: as §1
[19] = target: Histamine H2 receptor (Homo sapiens) (UniProt P25021); assay: Inhibition of human histamine H2 receptor at 10 uM by radioligand displacement assay; method in brief: as §1
Histamine H2 receptor (Homo sapiens), sequence (P25021 whole entry): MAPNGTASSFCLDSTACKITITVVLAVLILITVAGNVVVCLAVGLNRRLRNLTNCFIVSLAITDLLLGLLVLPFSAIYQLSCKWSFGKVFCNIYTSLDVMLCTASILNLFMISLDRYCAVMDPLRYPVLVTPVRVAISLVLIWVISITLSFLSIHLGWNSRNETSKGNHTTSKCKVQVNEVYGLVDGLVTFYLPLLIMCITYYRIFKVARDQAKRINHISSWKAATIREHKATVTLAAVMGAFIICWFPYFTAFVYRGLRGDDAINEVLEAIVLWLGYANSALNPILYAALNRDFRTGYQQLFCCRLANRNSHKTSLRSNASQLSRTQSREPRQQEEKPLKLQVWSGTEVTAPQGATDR

[20] = Plasma concentration in B6SJL mouse at 300 mg/kg after 24 hrs by mass spectrometry; assay type: ADME, organism-based; set-up: dose 300 mg/kg
Method in brief: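 B6SJL mice were given a single 300 mg/kg intraperitoneal bolus. Blood and brain were collected at 0, 1, 3, 6, 12 and 24 h, flash-frozen in liquid nitrogen and stored at -80 °C. Samples were analyzed by mass spectrometry with ESI ionization in MRM mode.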

[21] = target: hERG (Homo sapiens, UniProt Q12809); assay: Inhibition of human ERG at 10 uM by radioligand displacement assay; method in brief: as §3
hERG, sequence (Q12809 whole entry): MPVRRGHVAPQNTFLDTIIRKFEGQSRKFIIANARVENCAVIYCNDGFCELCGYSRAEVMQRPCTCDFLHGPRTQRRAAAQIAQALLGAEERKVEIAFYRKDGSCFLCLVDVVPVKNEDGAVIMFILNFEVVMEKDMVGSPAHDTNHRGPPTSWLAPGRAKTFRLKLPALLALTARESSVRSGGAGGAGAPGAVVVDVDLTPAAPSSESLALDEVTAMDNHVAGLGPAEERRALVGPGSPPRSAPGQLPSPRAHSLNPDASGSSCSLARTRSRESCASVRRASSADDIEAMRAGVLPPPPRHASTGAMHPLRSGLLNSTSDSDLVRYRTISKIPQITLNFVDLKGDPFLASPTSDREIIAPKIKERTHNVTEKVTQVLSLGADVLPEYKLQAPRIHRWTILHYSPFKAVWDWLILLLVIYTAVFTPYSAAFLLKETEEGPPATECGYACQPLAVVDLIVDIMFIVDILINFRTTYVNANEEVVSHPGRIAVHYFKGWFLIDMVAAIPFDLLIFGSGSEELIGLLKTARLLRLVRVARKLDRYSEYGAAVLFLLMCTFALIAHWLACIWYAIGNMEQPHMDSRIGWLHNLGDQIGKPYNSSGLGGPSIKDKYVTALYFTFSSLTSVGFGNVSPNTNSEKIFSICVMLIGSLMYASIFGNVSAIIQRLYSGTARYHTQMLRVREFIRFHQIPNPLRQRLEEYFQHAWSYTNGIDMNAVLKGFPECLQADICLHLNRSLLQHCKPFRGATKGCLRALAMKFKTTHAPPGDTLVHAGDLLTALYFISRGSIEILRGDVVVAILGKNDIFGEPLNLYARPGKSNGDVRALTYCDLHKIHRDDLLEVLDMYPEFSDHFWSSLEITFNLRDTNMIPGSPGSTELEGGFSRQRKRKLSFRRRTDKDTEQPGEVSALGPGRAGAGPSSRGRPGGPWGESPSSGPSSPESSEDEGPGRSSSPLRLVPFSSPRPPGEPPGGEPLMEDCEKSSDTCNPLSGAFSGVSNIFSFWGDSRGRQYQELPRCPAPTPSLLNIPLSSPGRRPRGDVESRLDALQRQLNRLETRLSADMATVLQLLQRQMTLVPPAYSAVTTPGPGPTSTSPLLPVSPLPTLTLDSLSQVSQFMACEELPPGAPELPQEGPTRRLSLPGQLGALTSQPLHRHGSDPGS

[22] = Volume of distribution at steady state in Sprague-Dawley rat at 1 mg/kg, iv; assay type: ADME, organism-based; set-up: dose 1 mg/kg, route intravenous; conditions: in vivo, read-out: Vdss
Method in brief: (§4)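 Sprague-Dawley rats received a single bolus of 1 mg/kg by i.v. or by oral route. Plasma PK parameters were derived from the plasma concentration profile.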

[23] = target: T1, Glutamate NMDA receptor (Rattus norvegicus); assay: Inhibition of rat NMDA receptor glutamate and glycine binding site at 10 uM by radioligand displacement assay; assay type: protein-complex assay; method in brief: as §1
[24] = organism: Homo sapiens; assay: Inhibition of human dopamine […] receptor at 10 uM by radioligand displacement assay; method in brief: as §1
[25] = organism: Homo sapiens; assay: Inhibition of human dopamine D4.2 receptor at 10 uM by radioligand displacement assay; method in brief: as §1
[26] = organism: Rattus norvegicus; assay: Inhibition of rat imidazoline I2 receptor at 10 uM by radioligand displacement assay; method in brief: as §1
[27] = Tmax in Sprague-Dawley rat at 1 mg/kg, po; assay type: ADME, organism-based; set-up: dose 1 mg/kg, route oral; conditions: in vivo; method in brief: as §4
[28] = target: Cytochrome P450 2C9 (Homo sapiens, UniProt P11712); assay: Inhibition of CYP2C9; assay type: ADME
Cytochrome P450 2C9, sequence (P11712 whole entry): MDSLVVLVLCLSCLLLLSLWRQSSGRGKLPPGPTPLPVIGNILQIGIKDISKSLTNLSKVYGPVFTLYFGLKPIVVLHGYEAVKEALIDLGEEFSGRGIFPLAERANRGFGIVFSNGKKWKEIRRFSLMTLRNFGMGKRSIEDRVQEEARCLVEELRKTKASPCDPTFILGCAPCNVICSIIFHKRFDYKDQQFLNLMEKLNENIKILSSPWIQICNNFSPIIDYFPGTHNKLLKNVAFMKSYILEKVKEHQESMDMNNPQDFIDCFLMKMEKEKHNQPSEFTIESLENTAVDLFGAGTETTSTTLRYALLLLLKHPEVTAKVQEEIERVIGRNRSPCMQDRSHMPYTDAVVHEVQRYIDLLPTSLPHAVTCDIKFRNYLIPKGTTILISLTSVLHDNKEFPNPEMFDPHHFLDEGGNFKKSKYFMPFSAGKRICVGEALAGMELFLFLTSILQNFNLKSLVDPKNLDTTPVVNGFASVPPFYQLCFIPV
Method in brief: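 Reversible inhibition of CYP isozymes in human liver microsomes, each isozyme with a single probe substrate. CYP3A4 tested with both testosterone and midazolam. IC50 determined.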

[29] = target: Endothelin receptor type B (Homo sapiens) (UniProt P24530); assay: Inhibition of human endothelin ETB at 10 uM by radioligand displacement assay; method in brief: as §1
Endothelin receptor type B (Homo sapiens), sequence (P24530 whole entry): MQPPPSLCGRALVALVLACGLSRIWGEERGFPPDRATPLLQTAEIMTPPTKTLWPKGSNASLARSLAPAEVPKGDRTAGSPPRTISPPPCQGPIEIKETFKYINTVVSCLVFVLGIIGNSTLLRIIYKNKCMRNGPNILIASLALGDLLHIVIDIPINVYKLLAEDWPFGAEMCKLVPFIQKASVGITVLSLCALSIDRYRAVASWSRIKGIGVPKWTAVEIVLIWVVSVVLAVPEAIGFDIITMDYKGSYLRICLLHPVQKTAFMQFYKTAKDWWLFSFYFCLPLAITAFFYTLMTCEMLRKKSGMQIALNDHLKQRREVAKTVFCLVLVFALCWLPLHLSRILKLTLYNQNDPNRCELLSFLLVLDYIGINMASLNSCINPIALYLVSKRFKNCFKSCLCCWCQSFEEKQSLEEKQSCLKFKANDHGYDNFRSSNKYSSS

[30] = target: Muscarinic acetylcholine receptor M1 (Homo sapiens) (UniProt P11229); assay: Inhibition of human muscarinic M1 receptor at 10 uM by radioligand displacement assay; method in brief: as §1
Muscarinic acetylcholine receptor M1 (Homo sapiens), sequence (P11229 whole entry): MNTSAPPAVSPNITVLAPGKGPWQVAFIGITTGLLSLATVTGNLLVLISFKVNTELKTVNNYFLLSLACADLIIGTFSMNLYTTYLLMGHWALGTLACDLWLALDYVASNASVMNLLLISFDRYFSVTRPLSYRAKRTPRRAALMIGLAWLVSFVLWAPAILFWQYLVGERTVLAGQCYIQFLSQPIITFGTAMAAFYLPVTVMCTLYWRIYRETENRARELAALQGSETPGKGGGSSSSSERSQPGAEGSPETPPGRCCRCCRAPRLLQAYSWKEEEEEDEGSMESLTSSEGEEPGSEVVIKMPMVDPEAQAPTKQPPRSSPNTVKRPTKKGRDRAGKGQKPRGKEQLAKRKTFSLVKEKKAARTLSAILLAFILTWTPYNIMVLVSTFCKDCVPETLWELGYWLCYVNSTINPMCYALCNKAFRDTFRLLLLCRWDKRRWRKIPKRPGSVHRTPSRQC

[31] = Cmax in Sprague-Dawley rat at 1 mg/kg, po; assay type: ADME, organism-based; set-up: dose 1 mg/kg, route oral; conditions: in vivo; method in brief: as §2
[32] = organism: Oryctolagus cuniculus; assay: Inhibition of rabbit Purinergic P2X receptor at 10 uM by radioligand displacement assay; assay type: tissue-based; method in brief: as §1

With O=c1cc(COc2cc(Cl)cc(Cl)c2)[nH][nH]1 the inhibition at 10 µM [1] was -5%, the PPB [2] was 98% and the Survival [3] was 135 days. The Activity [4] was “Active”, the inhibition [5] was 3% and the inhibition [6] was 15%. The inhibition [7] was “Active”, the Papp [8] was 36.7 ×10⁻⁶ cm/s and the concentration at 4 h [9] was 194 µM. The AUC(0-t) [10] was 179 ng·h/mL, the inhibition [11] was 0% and the inhibition [12] was 5%. For the same molecule, the PPB [13] was 98%, the inhibition [14] was 24% and the Activity [15] was 13.3%. For the same molecule, the inhibition [16] was 11%, the inhibition [17] was 7% and the inhibition [18] was -3%. The inhibition [19] was 3%, the concentration at 24 h [20] was 6.5 µM and the inhibition at 10 µM [21] was -7%. The Vd [22] was 5.7 L/kg, the inhibition [23] was 5% and the inhibition [24] was 14%. For the same molecule, the inhibition [25] was -3%, the inhibition [26] was 12% and the Tmax [27] was 15 min. For the same molecule, the IC50 [28] was > 50 µM, the inhibition [29] was 0% and the inhibition [30] was 2%. The Cmax [31] was 39 ng/mL and the inhibition [32] was 1%.
